The record followed here is the RNAGym collection of RNA variant scans (doi:10.1126/science.aae0568).

This sample holds only a part of the variants without activity. A value given as a limit tells only on which side of the number the result lay.

To fix the notation:
B1: tRNA (parent)
chain: GUUCCGUUGGCGUAAUGGUAACGCGUCUCCCUCCUAAGGAGAAGACUGCGGGUUCGAGUCCCGUACGGAACG

Variants of B1 are the subject of this data set. Description: yeast fitness relative to wild type (ratio to wild type); higher = fitter; tRNA-Arg(CCU), competitive growth, 37 C, YPD. In a few lines:
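Changes in genotype frequencies gave Darwinian fitness relative to wild type. Frequencies were read by 100-nucleotide paired-end sequencing of gene amplicons before and after pooled Saccharomyces cerevisiae strains, carrying tRNA-Arg(CCU) gene variants at the native locus, were competed in YPD at 37°C for 24 hours in six replicates. A genotype was kept only with ≥ 100 starting reads, and estimates < 0.5 were set to 0.5.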
Turning to A20C G44A G56A, the yeast fitness was 0.544. With C24U U28C G48A C61G, the yeast fitness is not above 0.5. In the case of G6A C31U A36G it was not above 0.5. As for A21U U35C G51C, the yeast fitness was not above 0.5. In the case of G18A U19A C27U G67A it was not above 0.5. For G10C G58C G67A, the yeast fitness is not above 0.5. With A21G C27U, the yeast fitness came to 1.03. Under C5A C30U stands 0.693. In the case of C27U U28G A40C G51A it was 0.543; in that of C5A C11G G51A, 0.538; in that of A14G U26G A37U A45U G51A A65C, not above 0.5. Turning to C30G C46A U47G C49A G52A G58C U64G A65G, the yeast fitness turned out to be 0.528.

For the variant U8A C22U G38C C49G, the yeast fitness stood at 0.602. In the case of C11U A14G A57G U59C A69U it was not above 0.5. For A14C G17C G18A G23C, the yeast fitness came out at 0.554.

Regarding G6C A36U A65U, the yeast fitness was not above 0.5. Under U8C G68A stands 0.741; under G6C G56A G67A, 0.588; under C5A A36U G39A A45G G63U, not above 0.5. Under A43C C61G stands 0.66. With A14U U28A G67C, the yeast fitness is not above 0.5.

For the variant A43U G63C A70U, the yeast fitness came to 0.54. In the case of U28A C30U it was 0.667. As for C29U C31A G38C C60A, the yeast fitness is not above 0.5. Under G10A C30G A65G stands not above 0.5; under G25C A36G G48A, 0.571; under A21G A70G, 0.992. As for C55G A69G, the yeast fitness was found to be 0.627. In the case of C62U G67C it was 0.917; in that of C30U A57G A70U, 0.558; in that of G17A U32A, 0.691. In the case of A43C U53A it was 0.662; in that of U7A A15U U54C, not above 0.5. In the case of G17A C31A G68C it was not above 0.5; in that of C33G A40G G51C C61U, not above 0.5. With C33A A43U C49A, the yeast fitness was determined as 0.591. Regarding C4U G50C G51C G56A, the yeast fitness was not above 0.5. Under U32G C33G A70U stands 0.543; under G10A A15C A70U, not above 0.5; under C5A C24U A37G A40G A42U C49U, not above 0.5.

Take A37G U47A C55A G58C: the yeast fitness is not above 0.5.

For the variant C4G A14G U64C, the yeast fitness is not above 0.5. In the case of C5U A21C G44C it was 0.529; in that of C11U C30U C66A, not above 0.5.

For the variant C4U A20U C22G, the yeast fitness turned out to be 0.54. Under G10C G25C U26C stands 0.526; under A57G A65G, 1.02. In the case of C5G G23A C31G it was not above 0.5.

Turning to C24G A57C C61U, the yeast fitness was not above 0.5. As to A15U C24A G25A U47C G52C C61G, the yeast fitness is not above 0.5. With A45G G50A, the yeast fitness was 0.857.

U3G C4U C30U C33G C55U G68U: the yeast fitness was not above 0.5.

C24G A40G A42G: the yeast fitness came to 0.54. Under C33G A45U C55U stands not above 0.5.

As to C5U A40C, the yeast fitness came out at 0.851. Consider G9C A20C U47C C66A, for which the yeast fitness is 0.543. Under U3C U7G A14C C31A stands 0.788; under U2C C31A G50C A70G, not above 0.5; under C4U G12A U19C U26A, not above 0.5. Under G10C C33G stands 0.558. C5U C34A G38C A70C: the yeast fitness turned out to be 0.608. In the case of A36C G41A it was 0.587. In the case of C4G A40U A69U it was 0.72; in that of A20C G38A U53A, not above 0.5. For G18U U26A G67C, the yeast fitness is not above 0.5. Regarding G17C U47G G67A A69U, the yeast fitness stood at 0.55. Consider C11G C49U C61A, for which the yeast fitness turned out to be 0.582. Under G25C C27G C30G C60A stands not above 0.5; under C11U U13C C24A A43C G50C, not above 0.5; under A15G C31G G44C C46G, 0.647.

As for C5G C31U G41C A43C C60G, the yeast fitness was not above 0.5.

Take C4U C34G A69C: the yeast fitness worked out at 0.664.

As to A14G U26G, the yeast fitness is 0.81.

For C60A U64A, the yeast fitness was 0.561. Under A36C A37C G51C stands not above 0.5. On to A43U C61A, for which the yeast fitness was 0.764. For C27U A43G C46G A69C, the yeast fitness is not above 0.5. In the case of U3C C66U it was 0.904. For the variant U2G C11G A20U C24G C60G G68C, the yeast fitness turned out to be 0.518. In the case of U2G C33A C49G U64C G67C it was not above 0.5; in that of C11G G58A A70G, 0.659; in that of C11G C24G C49U, not above 0.5. Under A20C C24G C27A G44A U59G A65C stands not above 0.5. With A42C C62U, the yeast fitness worked out at 0.829.

A15C C24A U53C: the yeast fitness is not above 0.5. Consider U16A A36G G51A, for which the yeast fitness is not above 0.5. For U8C C22A A36C C55G A65G C66G, the yeast fitness is not above 0.5. In the case of U13A C22G C27G C31G C61G A69U, the yeast fitness was not above 0.5. Under C4G U7C C27A A70U stands not above 0.5. In the case of U7A A20G G23A G44A G52C, the yeast fitness is not above 0.5.

Consider G9A C29A A37G, for which the yeast fitness was 0.513.

As to U16C A21C C22U, the yeast fitness was not above 0.5.

On to U7A G23C C33G C46U U64C, for which the yeast fitness turned out to be 0.579. In the case of G12C A15U C24A it was 0.528; in that of G18C G25C U28G A42G, not above 0.5. In the case of U8G U13G G23C A40C G63A it was not above 0.5; in that of G6A G50A C60A G68U, not above 0.5; in that of A15U C24U G44A, 0.503. In the case of G10C U54C G56A it was not above 0.5; in that of U2A G9A A37C A42C G68A, not above 0.5; in that of G25A C33G A42G G50A G52A, not above 0.5. For C22U C60U C61A, the yeast fitness was not above 0.5. In the case of C30A A36C it was 0.579. As for G9A A45U A70U, the yeast fitness came to 1.01. With C4U A40G, the yeast fitness was 0.997. Under C11A G51A C66G stands not above 0.5. Under G12A C27A C29U stands 0.981.

For C5G C31U, the yeast fitness was found to be 0.867. Turning to U19C C31G U35A C61A A69C, the yeast fitness was found to be 0.504. In the case of A21C A36U G48A it was not above 0.5; in that of A20G G67U A69C, not above 0.5; in that of C4A U13C G23C C34G A45G U53C U64A, 0.675. In the case of C4G G17A G41C G58A it was not above 0.5; in that of C33G C55G G67A, not above 0.5. Under U7A G9C G17C G48A G63A stands 0.584. For G12A U28G C33G, the yeast fitness is not above 0.5.

Regarding A45U C46A G51U, the yeast fitness was not above 0.5. Take G39C A57U: the yeast fitness was found to be 0.682. In the case of G63A G67A it was 0.693; in that of G12A U13C C49U, 0.674; in that of G51C U54A, not above 0.5. Consider G10A A20C C61A C62U G63U C66A, for which the yeast fitness amounted to 0.646. As to U13C U59A, the yeast fitness came to 0.768. In the case of G10C A14U U19C C60A G68C it was not above 0.5; in that of A14U A37U U47C, not above 0.5.

Regarding G6A A21G C24G A37U, the yeast fitness was not above 0.5. Turning to U8A C22U A43G C66A, the yeast fitness is not above 0.5.

On to U7A A14U A36U G50C U54A G56A C61A, for which the yeast fitness was not above 0.5. Take G9C A20G U35C A36G: the yeast fitness is not above 0.5. With C4A U28A C31G U35A U47A U54A, the yeast fitness was not above 0.5. In the case of G6A G9A C22U C30G it was not above 0.5; in that of A20U C30U U35G A36U, not above 0.5; in that of A21C C27A, 0.545. Regarding G6A A15U A69U A70U, the yeast fitness is not above 0.5. Under G6A U13G G50C stands 0.538. In the case of C29U G38A G48C A57G it was not above 0.5; in that of C33A A65G A69C, not above 0.5; in that of C46G U54C A69C, 0.601. In the case of U8G C49G U53C C60A it was not above 0.5.

G6C C60G A65U: the yeast fitness was not above 0.5. In the case of C29U G39A G67A it was 0.565; in that of A20C C31A G48A U59C, not above 0.5; in that of C34G A40G U64C, 0.578. Under C22A C24G U53A stands not above 0.5. For C11A C27U C33U U35C A57U, the yeast fitness is not above 0.5. In the case of C4G G58C C66U it was 0.73; in that of C11G U13G A21G G63A, not above 0.5; in that of U2C C4U C30A, 0.716.
